# Molecular target: T1, Streptokinase (Streptococcus pyogenes, UniProt P96471)
# T1 sequence (P96471 whole entry): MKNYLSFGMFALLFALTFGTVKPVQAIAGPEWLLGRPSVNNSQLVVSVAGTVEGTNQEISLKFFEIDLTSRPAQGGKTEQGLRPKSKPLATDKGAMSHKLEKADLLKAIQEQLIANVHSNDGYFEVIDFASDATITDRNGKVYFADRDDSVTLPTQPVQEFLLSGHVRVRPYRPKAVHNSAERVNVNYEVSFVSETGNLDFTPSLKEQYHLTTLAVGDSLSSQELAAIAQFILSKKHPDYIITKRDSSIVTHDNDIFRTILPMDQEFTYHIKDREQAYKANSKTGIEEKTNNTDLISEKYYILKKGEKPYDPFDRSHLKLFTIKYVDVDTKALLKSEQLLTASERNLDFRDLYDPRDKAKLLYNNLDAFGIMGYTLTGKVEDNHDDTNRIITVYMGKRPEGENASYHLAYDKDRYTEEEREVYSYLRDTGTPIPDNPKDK
# Assay: Inhibition of Streptococcus pyogenes UMAA2616 streptokinase assessed as plasmin activity in human plasma after 24 hrs by colorimetric analysis
# Method in brief: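 GAS culture grown 24 h with test compound (5 μM for ratio data); culture supernatant mixed with human plasma and resulting plasmin activity read as turnover of plasmin-specific chromogenic substrate at A405. Reported as SK activity relative to DMSO-treated control culture; IC50 taken as concentration giving 50% of maximal inhibition of SK expression; ± standard deviation.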
row,Structure (SMILES),IC50 [nM]
1,C#CCOCCSc1nc2c(c(=O)n1CC=C)C(C)(C)Cc1cc(C(=O)c3ccccc3)ccc1-2,3800
2,C=CCn1c(SCC)nc2c(c1=O)C(C)(C)Cc1ccc(OC)cc1-2,1300
3,C#CCOCCSc1nc2c(c(=O)n1CC=C)C(C)(C)Cc1ccc(N=[N+]=[N-])cc1-2,190
4,C#CCOCCSc1nc2c(c(=O)n1CC=C)C(C)(C)Cc1cc(OCCC3(C)N=N3)ccc1-2,330

# Test system: Streptococcus pyogenes
# Assay: Growth inhibition of Streptococcus pyogenes UMAA2616 at 50 uM after 24 hrs relative to control
# Assay type: organism-based
row,Structure (SMILES),T/C
1,C#CCOCCSc1nc2c(c(=O)n1CC=C)C(C)(C)Cc1cc(C(=O)c3ccccc3)ccc1-2,0.94
2,C#CCSc1nc2c(c(=O)n1CC=C)C(C)(C)Cc1cc(C(=O)c3ccccc3)ccc1-2,1.09
3,C#CCSc1nc2c(c(=O)n1CC=C)C(C)(C)Cc1cc(OCCC3(C)N=N3)ccc1-2,0.96
4,C#CCOc1ccc2c(c1)CC(C)(C)c1c-2nc(SCCC2(C)N=N2)n(CC=C)c1=O,1.02
5,C=CCn1c(SCC)nc2c(c1=O)C(C)(C)Cc1ccc(OC)cc1-2,0.73
6,C#CCOCCOc1ccc2c(c1)CC(C)(C)c1c-2nc(SCCC2(C)N=N2)n(CC=C)c1=O,1.01
7,C#CCOCCSc1nc2c(c(=O)n1CC=C)C(C)(C)Cc1ccc(N=[N+]=[N-])cc1-2,0.98
8,C#CCOCCSc1nc2c(c(=O)n1CC=C)C(C)(C)Cc1cc(OCCC3(C)N=N3)ccc1-2,1.07

# Molecular target: T2, Streptokinase (Streptococcus pyogenes) (UniProt P96471)
# T2 sequence (whole entry): T1 sequence (P96471 whole entry)
# Assay: Inhibition of Streptococcus pyogenes UMAA2616 streptokinase assessed as plasmin activity in human plasma at 5 uM after 24 hrs by colorimetric analysis relative to control
# Method in brief: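 GAS cultures incubated 24 hours with 5 μM compound. Culture supernatant was mixed with human plasma, and the resulting plasmin activity was followed by turnover of a plasmin-specific chromogenic substrate, read as absorbance at 405 nm. Value is the activity of the treated culture divided by that of a DMSO-treated control culture, ± standard deviation.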
row,Structure (SMILES),T/C
1,C#CCOCCSc1nc2c(c(=O)n1CC=C)C(C)(C)Cc1cc(C(=O)c3ccccc3)ccc1-2,0.51
2,C#CCSc1nc2c(c(=O)n1CC=C)C(C)(C)Cc1cc(C(=O)c3ccccc3)ccc1-2,0.77
3,C#CCSc1nc2c(c(=O)n1CC=C)C(C)(C)Cc1cc(OCCC3(C)N=N3)ccc1-2,1.07
4,C#CCOc1ccc2c(c1)CC(C)(C)c1c-2nc(SCCC2(C)N=N2)n(CC=C)c1=O,0.89
5,C=CCn1c(SCC)nc2c(c1=O)C(C)(C)Cc1ccc(OC)cc1-2,0.1
6,C#CCOCCOc1ccc2c(c1)CC(C)(C)c1c-2nc(SCCC2(C)N=N2)n(CC=C)c1=O,0.71
7,C#CCOCCSc1nc2c(c(=O)n1CC=C)C(C)(C)Cc1ccc(N=[N+]=[N-])cc1-2,0.3
8,C#CCOCCSc1nc2c(c(=O)n1CC=C)C(C)(C)Cc1cc(OCCC3(C)N=N3)ccc1-2,0.49

# From ChEMBL document CHEMBL3124834, “Development of tag-free photoprobes for studies aimed at identifying the target of novel Group A Streptococcus antivirulence agents” (Bioorg Med Chem Lett, 2014)
